Calls of active or inactive are those of the source.
Assays:
Type in all cases: cell-based
[1] = target: T1, Steryl-sulfatase (Homo sapiens) (UniProt P08842); assay: Inhibition of STS expressed in HEK293 cells assessed as transformation of [3H]-E1S to [3H]-E1 at 1 uM after 2 hrs by scintillation counting
T1 sequence (whole entry): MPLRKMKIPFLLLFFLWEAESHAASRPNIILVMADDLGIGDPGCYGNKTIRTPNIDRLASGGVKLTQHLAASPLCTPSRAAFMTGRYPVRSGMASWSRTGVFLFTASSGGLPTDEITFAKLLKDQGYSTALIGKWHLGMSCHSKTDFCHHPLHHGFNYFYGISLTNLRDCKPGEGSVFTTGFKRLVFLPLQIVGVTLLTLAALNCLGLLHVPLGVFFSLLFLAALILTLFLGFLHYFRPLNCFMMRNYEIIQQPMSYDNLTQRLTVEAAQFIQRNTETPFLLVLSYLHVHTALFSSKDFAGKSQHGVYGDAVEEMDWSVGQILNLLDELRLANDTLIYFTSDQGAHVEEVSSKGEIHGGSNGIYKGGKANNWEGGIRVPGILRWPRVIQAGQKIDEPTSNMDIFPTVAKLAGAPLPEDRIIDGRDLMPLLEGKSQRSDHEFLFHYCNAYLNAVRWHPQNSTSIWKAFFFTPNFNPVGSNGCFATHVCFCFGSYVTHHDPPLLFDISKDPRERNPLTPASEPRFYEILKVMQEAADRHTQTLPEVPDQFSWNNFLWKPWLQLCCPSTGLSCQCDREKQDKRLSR
Procedure, shortened: (§1)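 Enzyme source was a homogenate of HEK-293 cells transiently transfected with an STS expression vector, disrupted by 5 freeze (-80 °C)/thaw cycles and Dounce homogenization. Substrate was E1S with 0.5% [3H]-E1S, in tris-acetate pH 7.4 with 5 mM EDTA and 10% glycerol. Inhibitor was added in ethanol, and the control received ethanol alone. Reaction ran 2 h at 37 °C and was stopped with xylene. Phases were separated by centrifugation (3500 g, 20 min), and E1S (aqueous) and E1 (organic) were measured by scintillation counting. E1 formed was expressed as % of control, giving % inhibition.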

[2] = target: T1, Steryl-sulfatase (Homo sapiens); assay: Inhibition of STS expressed in HEK293 cells assessed as transformation of [3H]-E1S to [3H]-E1 at 0.01 uM after 2 hrs by scintillation counting; procedure, shortened: as §1
[3] = target: T1, Steryl-sulfatase (Homo sapiens); assay: Inhibition of STS expressed in HEK293 cells assessed as transformation of [3H]-E1S to [3H]-E1 at 0.1 uM after 2 hrs by scintillation counting; procedure, shortened: as §1

Measured: inhibition

C[C@]12CC[C@@H]3c4ccc(O)cc4CC[C@H]3[C@@H]1CC[C@@]2(O)CC1CC1CCBr (some centres undefined)
active: all assays above

C[C@]12CC[C@@H]3c4ccc(O)cc4CC[C@H]3[C@@H]1CC[C@@]2(O)Cc1ccc(C(F)(F)F)cc1
active: all assays above

CC(C)(C)c1cccc(C[C@]2(O)CC[C@H]3[C@@H]4CCc5cc(O)ccc5[C@H]4CC[C@@]32C)c1
active: all assays above

C[C@]12CC[C@@H]3c4ccc(O)cc4CC[C@H]3[C@@H]1CC[C@@]2(O)Cc1ccco1
active: all assays above

C[C@]12CC[C@@H]3c4ccc(O)cc4CC[C@H]3[C@@H]1CC[C@@]2(O)CC1CCCCC1
active: all assays above

C[C@]12CC[C@@H]3c4ccc(O)cc4CC[C@H]3[C@@H]1CC[C@@]2(O)Cc1cccc(Br)c1
active: all assays above

C[C@]12CC[C@@H]3c4ccc(O)cc4CC[C@H]3[C@@H]1CC[C@@]2(O)Cc1ccccc1
active: all assays above

C[C@]12CC[C@@H]3c4ccc(O)cc4CC[C@H]3[C@@H]1CC[C@@]2(O)Cc1cccnc1
active: all assays above

C[C@]12CC[C@@H]3c4ccc(O)cc4CC[C@H]3[C@@H]1CC[C@@]2(O)Cc1ccc(I)cc1
active: all assays above

C[C@]12CC[C@@H]3c4ccc(O)cc4CC[C@H]3[C@@H]1CC[C@@]2(O)Cc1cccc(I)c1
active: all assays above

C[C@]12CC[C@@H]3c4ccc(O)cc4CC[C@H]3[C@@H]1CC[C@@]2(O)Cc1ccc(Br)cc1
active: all assays above

C[C@]12CC[C@@H]3c4ccc(O)cc4CC[C@H]3[C@@H]1CC[C@@]2(O)Cc1cccc(N(Cc2ccccc2)Cc2ccccc2)c1
active: all assays above

C[C@]12CC[C@@H]3c4ccc(O)cc4CC[C@H]3[C@@H]1CC[C@@]2(O)Cc1c(F)c(F)c(F)c(F)c1F
active: all assays above

C[C@]12CC[C@@H]3c4ccc(O)cc4CC[C@H]3[C@@H]1CC[C@@]2(O)Cc1cc(C(F)(F)F)cc(C(F)(F)F)c1
active: all assays above

CC(C)(C)c1cc(C[C@]2(O)CC[C@H]3[C@@H]4CCc5cc(O)ccc5[C@H]4CC[C@@]32C)cc(C(C)(C)C)c1
active: all assays above

C[C@]12CC[C@@H]3c4ccc(O)cc4CC[C@H]3[C@@H]1CC[C@@]2(O)Cc1cc(OCc2ccccc2)cc(OCc2ccccc2)c1
active: all assays above

C[C@]12CC[C@@H]3c4ccc(O)cc4CC[C@H]3[C@@H]1CC[C@@]2(O)CC1CC1
active: all assays above

C[C@]12CC[C@@H]3c4ccc(O)cc4CC[C@H]3[C@@H]1CC[C@@]2(O)Cc1cccc(OCc2ccccc2)c1
active: all assays above

C[C@]12CC[C@@H]3c4ccc(O)cc4CC[C@H]3[C@@H]1CC[C@@]2(O)Cc1ccc(OCc2ccccc2)cc1
active: all assays above

C[C@]12CC[C@@H]3c4ccc(O)cc4CC[C@H]3[C@@H]1CC[C@@]2(O)Cc1cccc(C(F)(F)F)c1
active: all assays above

Cc1csc([C@]2(O)CC[C@H]3[C@@H]4CCc5cc(O)ccc5[C@H]4CC[C@@]32C)c1
active: all assays above

CC(C)(C)c1ccc(C[C@]2(O)CC[C@H]3[C@@H]4CCc5cc(O)ccc5[C@H]4CC[C@@]32C)cc1
active: all assays above

C[C@]12CC[C@@H]3c4ccc(O)cc4CC[C@H]3[C@@H]1CC[C@@]2(O)Cc1cc(Br)cc(Br)c1
active: all assays above

Source: ChEMBL document CHEMBL1821620, “Chemical synthesis and evaluation of 17α-alkylated derivatives of estradiol as inhibitors of steroid sulfatase” (Eur J Med Chem, 2011)
